Screens deposited in PubChem BioAssay by The Scripps Research Institute Molecular Screening Center.
CHRM5 PAM = human M5 muscarinic receptor positive allosteric modulators, primary screen, CHO-K1 cells, Fluo-8 calcium fluorescence. CHO-K1 hM5, ACh EC20 PAM; 0% = ACh EC20, 100% = ACh EC100. activation, % at 3 µM. hit rate 0.3% among 360,000. AID 624038, 2012;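 active = activation above the run cutoff, the mean activation of all test compounds plus 3 SD, cut at about 18% in these data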
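Assay system: CHO-K1 hM5 cells. Also added: acetylcholine at EC20 concentration, added after compound. Dosing: 3 µM, single dose. Times: compound preincubation 140 s before EC20 acetylcholine addition. Signal: Fluo-8 calcium fluorescence. Measure: % activation relative to EC20 and EC100 ACh responses. Repeats: singlicate, one well per test compound.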
CHRM5 agonist = human M5 muscarinic receptor agonists, primary screen, CHO-K1 cells, Fluo-8 calcium fluorescence | Muscarinic acetylcholine receptor M5 (Homo sapiens), P08912 | CHO-K1 hM5 cells; 0% DMSO wells, 100% maximal acetylcholine response | activation, % at 3 µM | hit rate 0.19% among 360,000 | AID 624037, 2012;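 active = activation above the run's mean over test compounds plus 3 SD, cut at about 23% in these data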;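 note: signal is peak over basal fluorescence ratio across the kinetic read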
M5 antag = human M5 muscarinic receptor antagonists, primary screen, CHO cells, Fluo-8 calcium fluorescence. Muscarinic acetylcholine receptor M5 (Homo sapiens), P08912. hit rate 0.59% among 360,000. inhibition, % at 3 µM. AID 624040, 2012. CHO-hM5 cells, ACh EC80;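 active = inhibition above a per-plate cutoff, the mean of that plate's test compounds plus 3 SD, cut at about 27% in these data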;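 note: 0% = acetylcholine EC80 with DMSO and 100% = DMSO without agonist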
CHRM4 antagonist = human M4 muscarinic receptor antagonists, primary screen, CHO cells, Fluo-8 calcium fluorescence | CHO-hM4 cells, ACh EC80 | inhibition, % at 3 µM | hit rate 0.73% among 360,000;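 active = inhibition above its plate's cutoff, the mean inhibition of sample wells plus 3 SD, cut at about 27% in these data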;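 note: 0% = acetylcholine EC80 with DMSO and 100% = DMSO without agonist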
Target sequence (P08173 whole entry, looked up): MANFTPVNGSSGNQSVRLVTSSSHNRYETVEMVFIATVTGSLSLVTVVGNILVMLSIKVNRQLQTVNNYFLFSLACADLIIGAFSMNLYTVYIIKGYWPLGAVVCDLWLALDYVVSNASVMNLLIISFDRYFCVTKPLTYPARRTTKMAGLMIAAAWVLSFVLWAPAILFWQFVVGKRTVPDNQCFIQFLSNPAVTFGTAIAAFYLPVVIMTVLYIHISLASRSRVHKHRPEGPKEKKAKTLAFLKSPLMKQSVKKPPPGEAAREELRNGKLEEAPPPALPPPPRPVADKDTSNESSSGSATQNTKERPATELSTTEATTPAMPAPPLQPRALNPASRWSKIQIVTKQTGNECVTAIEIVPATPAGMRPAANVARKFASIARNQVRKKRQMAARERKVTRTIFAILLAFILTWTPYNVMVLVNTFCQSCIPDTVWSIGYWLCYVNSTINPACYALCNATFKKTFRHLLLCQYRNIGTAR
M4 PAM = human M4 muscarinic receptor positive allosteric modulators, primary screen, CHO-K1 cells, Fluo-8 calcium fluorescence. Muscarinic acetylcholine receptor M4 (Homo sapiens), P08173. CHO-K1 hM4/Gqi5, ACh EC20; 0% = ACh EC20, 100% = maximal ACh. activation, % at 3 µM. hit rate 0.4% among 360,000;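 active = activation above its plate's cutoff, the mean activation of sample wells plus 3 SD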
CHRM4 agonist = human M4 muscarinic receptor agonists, primary screen, CHO-K1 cells, Fluo-8 calcium fluorescence; activation, % at 3 µM; CHO-K1 hM4/Gqi5; vehicle 0%, full acetylcholine response 100%; hit rate 0.14% among 360,000;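 active = activation above the run mean over all test wells plus 3 SD, cut at about 32% in these data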;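 note: peak over basal fluorescence ratio per well then scaled between controls; 0% = DMSO wells and 100% = acetylcholine at EC100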
The depositor's hits bear a star. Hits are enriched below; roughly 1.9% of the tested compounds scored in any of these assays.

SMILES	CHRM5 PAM	CHRM5 agonist	M5 antag	CHRM4 antagonist	M4 PAM	CHRM4 agonist
O=C(c1ccc(Cl)cc1)C1CCCN(Cc2cccc3cccnc23)C1 (configuration not stated)	-15	-10	23	12	-24	18
COC(=O)C(O)(c1ccc(NC(=S)NC(=O)c2ccc(Cl)cc2Cl)cc1)C(F)(F)F (configuration not stated)	-8	11	15	11	-19	16
CCOC(=O)C1CCCN(c2ccc([N+](=O)[O-])c3nonc23)C1 (configuration not stated)	-37	185*	52*	53*	-31	314*
CCN1C(=O)CC(c2cccnc2)=Nc2ccccc21	19*	5	-2	2	-6	2
CCSC(=O)N1CCCCCC1	-5	1	12	-1	0	1
S=C=Nc1cccc(C2(N3CCCCC3)CCCCC2)c1	-19	-2	27*	25	-15	1
O=C1CC(c2cccnc2)=NN1c1ccc(Cl)cc1Cl	-6	4	5	-4	0	3
CC(=O)OCC[N+](C)(C)C	-13	100*	98*	79*	-21	96*
NC(Cc1ccc(F)cc1)c1csc(Nc2ccccn2)n1 (configuration not stated)	-2	4	2	-8	-6	9
CCOC(=O)C(O)(c1ccc(NC(=S)NC(=O)c2ccc(Cl)cc2Cl)c(C)c1)C(F)(F)F (configuration not stated)	-14	23	37*	31*	-28	40*
O=C1C2CC(CN3CCCCC23)C2CCCCN12 (configuration not stated)	1	1	3	-14	6	1
CC1CCCN(c2ccc(C(=O)N3CCC4(CC3)OCCO4)cc2[N+](=O)[O-])C1 (configuration not stated)	6	-2	-4	-7	-2	2
N#Cc1ncc(N=Cc2ccc(N(CCCl)CCCl)cc2)s1	-3	-6	17	4	-4	0
COC(=O)[C@@H]1N=C(c2ccc(OC)cc2)O[C@]12C(=O)N(Cc1ccc(OC)cc1)c1ccccc12	7	3	0	-7	5	2
CC(=NNC(=S)N1CC2CCC(CC2)C1)c1nccs1	-11	-6	26	8	-1	0
CN1C2CNC(=O)CC1C1CCC2C1 (configuration not stated)	-1	2	14	-1	9	0
C[N+](C)(C)CCOC(=O)CBr	-15	37*	-1	-8	0	1
c1ccc2c[n+](CCCCCCCCCC[n+]3ccc4ccccc4c3)ccc2c1	-16	-7	3	27*	-10	1
COC(=O)C(O)(c1ccc(NC(=S)NC(=O)c2ccc(Cl)cc2Cl)c(C)c1)C(F)(F)F (configuration not stated)	-14	11	27*	11	-19	22
CCN(CC)C(=O)c1ccc(NC(=O)CN2CCc3cc(OC)c(OC)cc3C2)cc1	2	-6	-4	-23	4	0
COc1ccc(OC)c([C@@H](O)[C@H](C)NC(C)(C)C)c1	-19	-1	24	51*	-15	0
COC(=O)C1=C(c2ccccc2OCc2ccccc2)C[C@@H]2CC[C@H]1N2C(=O)NCc1ccc([N+](=O)[O-])cc1	-9	-7	3	-7	-3	6
c1ccc(C2(N3CCCCC3)CCCCC2)cc1	-16	-6	5	-4	-10	1
Nc1cccc(SC2CC(=O)N(c3ccc(Cl)cc3C(=O)c3ccccc3)C2=O)c1 (configuration not stated)	-6	-2	27*	-9	0	2
